Bioassay records as filed in PubChem BioAssay.
STAT1 activator – increases IFN-gamma driven STAT1 reporter signal. NIH 3T3 STAT1-luciferase reporter, luminescence; 100% = IFN-gamma alone, no compound. activation (% of control), % at 5.5 µM. 200,000 tested, 2.6% active. AID 932;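 active means activation above the screen-wide mean activation plus 3 SD, cut at about 130% in these data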
APP 5'UTR act – APP 5'UTR luciferase reporter activation | SH-SY5Y APP 5'UTR luciferase reporter, luminescence; zero percent = DMSO vehicle wells | activation, % at 2 µM | 190,000 tested, 1% active | AID 1276;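 active means activation above a set limit, based on mean plus 3 SD of controls, cut at about 140% in these data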
STAT1 blocker – reduces IFN-gamma driven STAT1 reporter signal | 200,000 tested, 0.35% active | inhibition, % at 5.5 µM | NIH 3T3 STAT1-luciferase reporter, luminescence;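 active means inhibition above a set limit, the mean inhibition across all tested compounds plus 3 SD, cut at about 34% in these data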
NF-kB neuron act – NF-kB expression increase, human neuronal cells; NF-kB reporter expression; stronger effect = higher value; AID 1239; 190,000 tested, 1.6% active; fold change at 12.5 µM; in the data active means fold change above about 3.3
STAT3 blocker – STAT3 signaling inhibition; inhibition, % at 5.5 µM; AID 862; 190,000 tested, 0.89% active; U3A cells, IL-6 STAT3-luciferase reporter, luminescence; host cell line lacks STAT1;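 active means inhibition above the mean inhibition across all screened compounds plus 3 SD, cut at about 44% in these data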
STAT3 act – increases IL-6 driven STAT3 reporter signal | U3A cells, IL-6 STAT3-luciferase reporter, luminescence; 100% = signal with IL-6 EC80 alone | activation (% of control), % at 5.6 µM | 190,000 tested, 0.91% active;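 active means activation above the screen-wide mean of compound activation plus 3 SD, cut at about 130% in these data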
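Test system: STAT3-luciferase reporter U3A cells; Detection: reporter luminescence signal; Times: 1 h compound pre-exposure, 6 h IL-6 stimulation, 37 °C; Benchmarks: IL-6-only high control; Also added: IL-6 stimulus at 33 ng/mL final.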
Of the large screens only hits and unclear results are named; the others gave an inactive call. Hits are enriched below; roughly 5.1% of the tested compounds scored in any of these assays.

O=C(NC1CCCCC1)C1CCN(C(=O)c2ccc(-c3ccccc3)cc2)CC1	none
S=C(N=Nc1ccccc1)NNc1ccccc1	NF-kB neuron act 3.7
Cc1ccc(C(=O)NCC(=O)OCC(=O)c2cc(C)n(Cc3ccco3)c2C)cc1	none
O=C(CCSCc1ccc(Cl)cc1)NCc1cccs1	none
COc1ccccc1N1CCN(C(=O)c2cc(-c3ccc(C)cc3)on2)CC1	none
COc1ccccc1C1N(c2ccc(Cl)cc2)C(=O)C2CCCN21 (stereo not drawn)	STAT3 act 134.3
CC1=CC2=NC(=O)/C(=C\c3cccn3CCOc3ccc(C)c(C)c3)C(=N)N2O1	none (no result: APP 5'UTR act)
CC(Cc1ccccc1)NC(=O)c1ccc([N+](=O)[O-])cc1 (stereo not drawn)	STAT1 activator 143
CC(C)Oc1ccc2ccccc2c1C=O	none
COc1ccc(NC(=O)NCCC2=CCCCC2)cc1	STAT1 activator 128.6
COc1ccc(C(=O)NCCNc2ccccc2[N+](=O)[O-])cc1	STAT1 activator 148.4, APP 5'UTR act 162.6
Nn1c(-c2ccccn2)nnc1-c1ccccn1	none
O=C(NC(=S)Nc1ccc2c(c1)OCCO2)c1ccccc1F	STAT1 activator 149.2, APP 5'UTR act 159.2, NF-kB neuron act 7.37
COc1ccc2c(C)cc(Sc3nnnn3-c3ccccc3)nc2c1	NF-kB neuron act 3.39
CC1=CC(C)=Nc2ccccc2N1	STAT1 activator 129
COc1ccc(CCC(=O)Nc2sccc2C#N)cc1	STAT1 activator 130.1
Cc1ccc(NC(=O)Nc2ccc3c(c2)N(C)C(=O)CS3)nc1	STAT1 activator 129
Cn1cccc1C(=O)C(=O)Nc1cc(Cl)cc(Cl)c1	none
Cc1cc(SCC(=O)NC(=O)NCc2ccco2)nc2ccccc12	none
Cc1cc(-n2c(C)cc(C(=O)CSc3nnc4sc5ccccc5n34)c2C)no1	none
CC(=O)c1cnc(Nc2nc(C)c3cc(C)c(C)cc3n2)nc1C	none
c1ccc(-c2csc(-c3cccnc3)n2)cc1	STAT1 activator 131.8
COc1cccc2sc(Nc3nc(-c4ccccn4)cs3)nc12	STAT1 activator 136.3
CS(=O)(=O)N1CCc2cc(C(=O)OCC(=O)c3ccccc3)ccc21	STAT1 activator 156.1, NF-kB neuron act 3.99
CC(C)(C)C(=O)c1sc(Nc2ccccc2)nc1N	STAT1 activator 149.5, NF-kB neuron act 3.84
O=C(c1cc(-c2cccnc2)nc2ccc(Br)cc12)N1CCC2(CC1)OCCO2	none (no result: NF-kB neuron act)
Cc1ccc(-n2nnc3ccccc3c2=O)cc1C	STAT1 activator 133.8
COc1ccc(NC(=O)c2ccc(N(C)S(C)(=O)=O)cc2)cc1OC	none
COc1ccc(C(=O)/C=C/c2cn(CN3CCN(C)CC3)c3ccccc23)cc1	NF-kB neuron act 6.45
COc1ccc(-c2noc(-c3ccoc3C)n2)cc1OC	STAT1 activator 143, NF-kB neuron act 3.6
O=C(NNC(=O)c1cccnc1)NC12CC3CC(CC(C3)C1)C2	none
O=C(CSc1ccccc1)N[C@@H](Cc1ccccc1)C(=O)O	none (no result: STAT3 blocker, STAT3 act)
Cn1nnnc1SCC(=O)Nc1nc2c(s1)CCCC2	STAT1 activator 143, NF-kB neuron act 4
CCOC(=O)N1CCN(S(=O)(=O)c2cc(OCC(=O)NC3CCCCC3)c(C)cc2Cl)CC1	none
O=C(NC1=NCCS1)C1COc2ccccc2O1 (stereo not drawn)	STAT1 blocker 76.6, STAT3 blocker 98.8
Nc1nc(CCOc2ccc(F)cc2)cs1	STAT1 activator 141
Cc1ccc(NC(=O)COC(=O)CNC(=O)c2cccc([N+](=O)[O-])c2)cc1S(=O)(=O)N1CCCCCC1	none
CCCN1CCC(NC(=O)Nc2ccccc2C(=O)OC)CC1	none
Cn1cccc1C(=O)C(=O)Nc1ccc(Cl)cc1	APP 5'UTR act 186, NF-kB neuron act 11
COC(=O)c1ccccc1OCCCOc1ccc(C=O)cc1OC	STAT1 activator 134
CC1(C(=O)NCCCNc2ncc(C(F)(F)F)cc2Cl)C=CCN1C(=O)c1ccccc1 (stereo not drawn)	none
Cc1nnc2n(c1=O)C(CS(=O)(=O)c1ccccc1)CS2 (stereo not drawn)	none
Cc1[nH]n(-c2cccc(Cl)c2)c(=O)c1C=NCC(C)C	STAT1 activator 144.3
Cc1ccc(C(=O)Nc2nc(COc3ccccc3)cs2)s1	none
COc1cccc(OC)c1Nc1nc(C)nc2c1nnn2Cc1ccccc1Cl	none
Cc1nc2ccc(NC(=O)c3ccc(Br)o3)cc2s1	STAT1 activator 145, NF-kB neuron act 3.4
